Several values for one entry are separate records, joined by “and”; a condition that tells them apart may be missing. Equal values may be shown once. Entries after “also recorded” stand apart in the source; their conditions may differ. Read-outs that look alike come from different tables or passages of the source. Marks after values point to notes of the source that are not given here.
How the values were obtained:
[1] = test system: human metastatic melanoma UACC 903 cells; settings: read-out: IC50, UACC 903 cells; MTS assay, ± SEM; ref Robertson et al. (2014); cited from earlier work
[2] = test system: P. falciparum gametocytes; type: cell-based, Plasmodium falciparum; settings: 48 h
Outline: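 Gametocytes came from P. falciparum cultured continuously for 6–8 weeks at >10% parasitemia, with weekly sorbitol synchronization, in human erythrocytes at 37 °C under 5% O2/5% CO2/90% N2. Gametocyte cultures were exposed to test compound at 10 or 20 μM for 48 h alongside untreated controls. Giemsa-stained smears of culture pellets were then examined by light microscopy for gametocyte morphology.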

[3] = test system: human normal skin fibroblast FF 2441 cells; settings: read-out: IC50, FF 2441 cells; MTS assay, ± SEM; ref Robertson et al. (2014); cited from earlier work
[4] = test system: P. falciparum 3D7 parasites (asexual stage, ring stage); type: cell-based, Plasmodium falciparum; settings: for Antimalarial activity, ranking among the three compounds tested: 2.5-20 μM, 24-72 h, microscopy
Outline: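 Sorbitol-synchronized P. falciparum 3D7 in human erythrocytes (37 °C, 5% O2/5% CO2/90% N2) was treated at ring stage (8–10 h post-invasion, 4–6% parasitemia) with 2.5, 5, 10 or 20 μM test compound, or left untreated. Aliquots were taken at 24, 48 and 72 h for Giemsa-stained thin smears. Percent parasitemia and stage (rings, trophozoites, schizonts) were scored by light microscopy.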

P. falciparum 3D7 = experiment: Antimalarial activity by SYBR Green assay; type: cell-based, Plasmodium falciparum; settings: for IC50: mean of three independent experiments ± SEM; for Antimalarial activity: summary of IC50 results
[5] = 2.5 μM, 48 h, treated at ring stage
[6] = 2.5 μM, 72 h, treated at ring stage
[7] = 5 μM, 24 h, treated at ring stage
[8] = 5 μM, 48 h, treated at ring stage
[9] = 5 μM, 72 h, NVP = no viable parasites
[10] = 10 μM, 24 h, treated at ring stage
[11] = 10 μM, 48 h, ring-stage (R) parasites
[12] = 10 μM, 72 h, NVP = no viable parasites
[13] = 20 μM, 24 h, NVP = no viable parasites
[14] = 20 μM, 48 h, ring-stage (R) parasites, NVP = no viable parasites
[15] = 20 μM, 72 h, NVP = no viable parasites
[16] = up to 20 μM, 48 h, ring stage treated

Compound | IC50 [1] [µM] | IC50 [3] [µM] | Percent parasitemia and parasite growth stage [4, 5] | Percent parasitemia and parasite growth stage [4, 6] | Percent parasitemia and parasite growth stage [4, 7] | Percent parasitemia and parasite growth stage [4, 8] | Percent parasitemia and parasite growth stage [4, 9] | Percent parasitemia and parasite growth stage [4, 10] | Percent parasitemia and parasite growth stage [4, 11] | Percent parasitemia and parasite growth stage [4, 12] | Percent parasitemia and parasite growth stage [4, 13] | Percent parasitemia and parasite growth stage [4, 14] | Percent parasitemia and parasite growth stage [4, 15] | Antimalarial activity, ranking among the three compounds tested [4] | Inhibition of parasite growth (P. falciparum 3D7; [16]) | IC50 (P. falciparum 3D7; read-out: IC50, 3D7, 72 h) | Inhibition of parasite growth (P. falciparum 3D7; 20 μM, 72 h) | Antimalarial activity (P. falciparum 3D7) | other results
CC(C)C1=CC2=CC[C@@H]3[C@](C)(CCC[C@@]3(C)C(=O)O)[C@H]2CC1 [compound 3, abietic acid] | > 100 | > 100 | 21.6 ± 1.0 (R) % | 20.6 ± 1.2 (T) % | 6.0 ± 0.3 (T) % | 22.0 ± 1.3 (R) % | 20.6 ± 0.4 (T) % | 5.7 ± 0.3 (T) % | 22.3 ± 0.6 (R) % | 20.0 ± 0.2 (T) % | 5.9 ± 0.4 (T) % | 20.6 ± 0.9 (R) % | 15.1 ± 0.3 (T) % | negligibly active | negligible activity |  |  |  | Gametocidal effect ([2]; 10 and 20 μM): no activity; also recorded: no effect on gametocytes; Effect on parasite growth ([4]; 20 μM, second life cycle): noticeably inhibit parasite growth; Effect on parasite growth ([4]; 2.5, 5, and 10 μM, 72 h culturing period): no effect on parasite growth; IC50 (P. falciparum 3D7; Plasmodium falciparum, 3D7, 72 h, read-out: IC50, 3D7, 72 h): ~82 µM
CC(C)C1=CC2=CC[C@H]3[C@](C)(CN)CCC[C@]3(C)[C@H]2CC1 [4d, abietylamine] | 2.1 ± 0.25 | 8.3 ± 0.41 | 20.4 ± 1.3 (R) % | 10.0 ± 0.5 (T) % | 6.0 ± 0.4 (T) % | 16.1 ± 1.5 (R) % | 9.0 ± 0.4 (T) ^b % | 4.3 ± 0.4 (T) % | 10.1 ± 0.6% | 8.3 ± 0.1 (T) ^b % | 3.7 ± 0.3 (T) % |  | NVP ^b | moderately active |  | 8.2 ± 0.48 µM |  |  | Inhibition of parasite growth ([4]; 2.5 μM, by 72 h): about 50%; Parasites developed into trophozoites ([4]; 20 μM, 24 h period): ~ 60%; Percent parasitemia and parasite growth stage ([4]; 20 μM, 48 h, ring-stage (R) parasites, NVP = no viable parasites, listed as Abietylamine): 2.4 ± 0.5%; Percent parasitemia and parasite growth stage ([4]; 20 μM, 48 h, ring-stage (R) parasites, NVP = no viable parasites, listed as abietylamine): ~ 2.4%; Parasites at the trophozoite and schizont stages ([4]; 20 μM, 48 h, share of those that developed into trophozoites): ~ 45%; Effect on parasites ([4]; 20 μM, by 72 h): completely killed the parasites
CC(C)c1ccc2c(c1)CC[C@H]1[C@](C)(CN)CCC[C@]21C [compound 1, dehydroabietylamine] | 1.4 ± 0.24 | 8.9 ± 0.68 | 10.3 ± 1.3 (R) % | 9.1 ± 0.5 (T) ^b % | 5.5 ± 0.3 (T) % | 6.1 ± 1.5 (T, S, R) % | NVP | 3.3 ± 0.3 (T) % |  | NVP | NVP^c | NVP | NVP | most active | efficiently inhibited parasite growth in a dose dependent manner | 1.8 ± 0.22 µM |  |  | Gametocidal effect ([2]; 10 μM): gametocytes shrunk and condensed into non-viable, rounded condensed bodies; Gametocidal effect ([2]; 20 μM): completely lysed gametocytes; Parasites developed into trophozoites ([4]; 10 μM, 24 h treatment): ~ 60%; Remaining trophozoites still at the trophozoite and schizont stages, unhealthy ([4]; 10 μM, 48 h): ~ 73%; Percent parasitemia and parasite growth stage ([4]; 10 μM, 48 h, ring-stage (R) parasites, listed as Dehydroabietylamine): 2.5 ± 0.2%; Percent parasitemia and parasite growth stage ([4]; 10 μM, 48 h, ring-stage (R) parasites, listed as dehydroabietylamine): ~ 2.5%; Trophozoites matured into healthy schizonts ([4]; 10 μM, by 48 h): ~ 27%; Effect on parasite development ([4]; 20 μM, 24 h): completely inhibited parasite development into trophozoites
CC(C)c1ccc2c(c1)CC[C@H]1[C@](C)(CNC(c3ccccc3)(c3ccccc3)c3ccccc3)CCC[C@]21C [2f] | > 100 | > 100 |  |  |  |  |  |  |  |  |  |  |  |  |  | ~90.6 µM and 90.6 µM | not inhibitory |  | 
CC(C)c1ccc2c(c1)CCC1C(C)(CNC(=O)c3ccccc3)CCCC21C (stereo not drawn) [2d, N-dehydroabietylbenzamide] | > 100 | > 100 |  |  |  |  |  |  |  |  |  |  |  |  |  | 0.36 ± 0.13 µM |  | good to excellent antimalarial activity; also recorded: most potent antimalarial activity | 
CCC(=O)NCC1(C)CCCC2(C)c3ccc(C(C)C)cc3CCC12 (stereo not drawn) [2c, N-dehydroabietylpropionamide] | 89.4 ± 3.3 | > 100 |  |  |  |  |  |  |  |  |  |  |  |  |  | 13.3 ± 0.44 µM | complete inhibition | good to excellent antimalarial activity | 

Reference: paper PMC4480188 (Experimental parasitology, 2015)
